# Data reported in PMC5743405 (International Journal of Oncology, 2017).
# Values joined by “and” are separate entries in the source; they are usually repeats but may differ in a detail not shown here. Identical values can stand only once.
# Columns and labels:
# [1] = test system: P2RY12; test: PathHunter β-arrestin; assay type: cell-based; details: 6 μM
# Method in brief: (§1)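 β-Arrestin recruitment to GPCR read by β-galactosidase fragment complementation and chemiluminescence. Agonist: % = 100 × (test − vehicle)/(max control ligand − vehicle), hit at >30% and RLU > baseline + 3 SD. Antagonist, against EC80 agonist: % inhibition = 100 × (1 − (test − vehicle)/(EC80 − vehicle)), hit at >35% and RLU < EC80 − 3 SD.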
# [2] = test system: PTGIR; test: PathHunter β-arrestin; assay type: cell-based; details: 6 μM
# Method in brief: as §1
# [3] = test system: AGTRL1; test: PathHunter β-arrestin; assay type: cell-based; details: agonist mode, 6 μM
# Method in brief: (§2)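 β-Arrestin recruitment assay: the enzyme acceptor is fused to β-arrestin and the ED fragment to the GPCR. Recruitment restores β-galactosidase, read by chemiluminescence. % activity = 100% × (test − vehicle)/(max control ligand − vehicle). % inhibition = 100% × (1 − (test − vehicle)/(EC80 control − vehicle)). An agonist hit needs >30% activity and RLU > baseline + 3×SD. An antagonist hit needs >35% inhibition and RLU < EC80 RLU − 3×SD.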
# [4] = test system: EBI2; test: PathHunter β-arrestin; assay type: cell-based; details: antagonist mode, 6 μM
# Method in brief: (§3)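 Engineered cells express the receptor fused to one β-galactosidase fragment (ED) and β-arrestin fused to the complementing fragment (EA). Receptor activation recruits β-arrestin, which restores enzyme activity, and this is read by chemiluminescence (RLU). Agonist % activity is 100% × (test − vehicle)/(maximal control ligand − vehicle). Antagonist mode is challenged with an EC80 control agonist, and % inhibition is 100% × (1 − (test − vehicle)/(EC80 − vehicle)). Hits require >30% activity or >35% inhibition, plus a 3×SD RLU margin.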
# [5] = test system: ADORA3; test: PathHunter β-arrestin; assay type: cell-based; details: 6 μM
# Method in brief: as §2
# [6] = test system: HTR1F; test: PathHunter β-arrestin; assay type: cell-based; details: 6 μM
# Method in brief: (§4)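 Vendor-run (DiscoveRx) PathHunter enzyme fragment complementation. β-Arrestin carries the EA fragment and the receptor carries ED; recruitment restores β-gal activity, read by chemiluminescence (RLU). Agonist % activity = vehicle-subtracted RLU relative to max control ligand (gpcrMAX) or to vehicle (orphanMAX). Antagonist % inhibition = 100% × (1 − vehicle-subtracted sample RLU / vehicle-subtracted EC80 agonist control RLU).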
# [7] = test system: TLR6; test: immunocytochemistry, colocalization with TLR6, JJ012 cells; assay type: cell-based, human; details: TLR6 yellow (DyLight 550), PRP-1 green (Alexa Fluor 488)
# [8] = test system: PRLHR; test: PathHunter β-arrestin; assay type: cell-based; details: antagonist mode, 6 μM
# [9] = test system: CX3CR1; test: PathHunter β-arrestin; assay type: cell-based; details: 6 μM
# Method in brief: as §3
# [10] = test system: TLR1; test: RT2 qPCR primer assay, JJ012 cells; assay type: cell-based, human
# Method in brief: (§5)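 RNA was extracted, checked by spectrophotometry and reverse-transcribed. Custom RT2 SYBR-Green primer assays were run on three samples in technical triplicate. Ct was normalised to mean GAPDH/ACTB, ΔΔCt taken versus control, and fold change = 2^−ΔΔCt.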
# [11] = test system: HCRTR2; test: PathHunter β-arrestin; assay type: cell-based; details: antagonist mode, 6 μM
# Method in brief: as §4
# [12] = test system: OPRL1; test: PathHunter β-arrestin; assay type: cell-based; details: antagonist mode, 6 μM
# Method in brief: (§6)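 GPCR-ED fusion and β-arrestin-EA fusion; arrestin recruitment restores β-galactosidase, read by chemiluminescence. Antagonist mode uses EC80 agonist challenge. % inhibition = 100 × (1 − (test − vehicle RLU)/(EC80 control − vehicle RLU)). Hit requires >35% inhibition and mean RLU below EC80 RLU − 3 × EC80 SD.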
# [13] = test system: CALCR-RAMP3; test: PathHunter β-arrestin; assay type: cell-based; details: antagonist mode, 6 μM
# Method in brief: as §2
# [14] = test system: NMU1R; test: PathHunter β-arrestin; assay type: cell-based; details: 6 μM
# Method in brief: as §4
# [15] = test system: CCR5; test: PathHunter β-arrestin; assay type: cell-based; details: antagonist mode, 6 μM
# Method in brief: as §3
# [16] = test system: RXFP3; test: PathHunter β-arrestin; assay type: cell-based; details: 6 μM
# Method in brief: as §1
# [17] = test system: GPR109A; test: PathHunter β-arrestin; assay type: cell-based; details: antagonist mode, 6 μM
# Method in brief: as §4
# [18] = test system: PTGFR; test: PathHunter β-arrestin; assay type: cell-based; details: antagonist mode, 6 μM
# [19] = test system: PTGER3; test: PathHunter β-arrestin; assay type: cell-based; details: 6 μM
# Method in brief: as §1
# [20] = test system: BDKRB2; test: PathHunter β-arrestin; assay type: cell-based; details: antagonist mode, 6 μM
# Method in brief: as §2
# [21] = test system: LTB4R; test: PathHunter β-arrestin; assay type: cell-based; details: agonist mode, 6 μM
# Method in brief: as §4
# [22] = test system: GPR35; test: PathHunter β-arrestin; assay type: cell-based; details: 6 μM
# Method in brief: as §4
# [23] = test system: AVPR1A; test: PathHunter β-arrestin; assay type: cell-based; details: antagonist mode, 6 μM
# Method in brief: as §2
# [24] = test system: OXER1; test: PathHunter β-arrestin; assay type: cell-based; details: agonist mode, 6 μM
# [25] = test system: ADRA1B; test: PathHunter β-arrestin; assay type: cell-based; details: agonist mode, 6 μM
# Method in brief: as §2
# [26] = test system: P2RY1; test: PathHunter β-arrestin; assay type: cell-based; details: 6 μM
# Method in brief: as §1
# [27] = test system: CALCRL-RAMP2; test: PathHunter β-arrestin; assay type: cell-based; details: 6 μM
# Method in brief: as §2
# [28] = test system: TLR2; test: RT2 qPCR primer assay, JJ012 cells; assay type: cell-based, human; details: 1 μg/ml PRP-1
# Method in brief: as §5
# [29] = test system: GPCR receptors; test: PathHunter β-arrestin gpcrMAX panel, antagonist mode; assay type: cell-based; details: summary of Table II
# Method in brief: as §6
# [30] = test system: CHRM1; test: PathHunter β-arrestin; assay type: cell-based; details: 6 μM
# Method in brief: as §3
# [31] = test system: DRD1; test: PathHunter β-arrestin; assay type: cell-based; details: antagonist mode, 6 μM
# Method in brief: as §3
# [32] = test system: CCKAR; test: PathHunter β-arrestin; assay type: cell-based; details: antagonist mode, 6 μM
# Method in brief: as §2
substance,measurement,setting,value
Proline rich polypeptide 1 [PRP-1],% Activity,[1]; agonist mode,1%
same,% Inhibition,[1]; antagonist mode,8%
same,% Activity,[2]; agonist mode,1%
same,% Inhibition,[2]; antagonist mode,−2%
same,% Activity,[3],1%
same,% Inhibition,[4],−1%
same,% Activity,[5]; agonist mode,1%
same,% Inhibition,[5]; antagonist mode,−3%
same,% Activity,[6]; agonist mode,2%
same,% Inhibition,[6]; antagonist mode,2%
same,colocalization with TLR6,[7],nuclear and cytoplasmic colocalization with PRP-1 is demonstrated
same,% Inhibition,[8],−3%
same,% Activity,[9]; agonist mode,1%
same,% Inhibition,[9]; antagonist mode,2%
same,gene expression,"[10]; 10 μg/ml PRP-1, heat map, average Ct, technical triplicates",well expressed
same,fold change (∆Ct),[10]; qRT-PCR,did not report significant fold change
same,% Inhibition,[11],−1%
same,% Inhibition,[12],−7%
same,% Inhibition,[13],−8%
same,% Activity,[14]; agonist mode,1%
same,% Inhibition,[14]; antagonist mode,−3%
same,% Inhibition,[15],−2%
same,% Activity,[16]; agonist mode,6%
same,% Inhibition,[16]; antagonist mode,−3%
same,% Inhibition,[17],−4%
same,% Inhibition,[18],1%
same,% Activity,[19]; agonist mode,1%
same,% Inhibition,[19]; antagonist mode,−2%
same,% Inhibition,[20],5%
same,% Activity,[21],1%
same,% Activity,[22]; agonist mode,1%
same,% Inhibition,[22]; antagonist mode,−6%
same,% Inhibition,[23],−1%
same,% Activity,[24],−2%
same,% Activity,[25],1%
same,% Activity,[26]; agonist mode,−1%
same,% Inhibition,[26]; antagonist mode,1%
same,% Activity,[27]; agonist mode,1%
same,% Inhibition,[27]; antagonist mode,−1%
same,fold upregulation (∆∆Ct),"[28]; P<0.0001, 2^−∆∆Ct, normalized to GAPDH, ACTB",5.26 fold and > 5 fold
same,gene expression,"[28]; heat map, vs nontreated control, technical triplicates",high expression
same,"GPCR coupling, antagonist mode",[29],no indication that PRP-1 was G protein coupled
same,% Activity,[30]; agonist mode,1%
same,% Inhibition,[30]; antagonist mode,−12%
same,% Inhibition,[31],−5%
same,% Inhibition,[32],−3%
